Experimental data published in ChEMBL document CHEMBL3112447, “Discovery of 1-methyl-1H-imidazole derivatives as potent Jak2 inhibitors” (J Med Chem, 2014).

Assays:
[1] = system: Mus musculus; assay: Toxicity in SCID mouse xenografted with human UKE1 cells assessed as body weight loss at 10 mg/kg, po bid administered for 14 days measured on day 31 (reference value: 7.1%); type: organism-based; parameters: dose 10 mg/kg, route oral; details: in vivo, 336 h
How it was run: (§1)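 UKE-1 cells mixed with matrigel implanted subcutaneously in female SCID mice. On day 15, mice randomized at a mean tumor volume of about 150 mm³. Oral gavage twice daily at 3 or 10 mg/kg, or vehicle, for 14 days. Tumor volume and body weight tracked through the dosing phase.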

[2] = system: Mus musculus; assay: Toxicity in SCID mouse xenografted with human UKE1 cells assessed as body weight loss at 3 mg/kg, po bid administered for 14 days measured on day 31 (reference value: 7.1%); type: organism-based; parameters: dose 3 mg/kg, route oral; details: in vivo, 336 h; how it was run: as §1
[3] = system: UKE1; assay: Antitumor activity against human UKE1 cells xenografted in po dosed SCID mouse assessed as tumor growth inhibition administered bid for 14 days; type: functional, organism-based; how it was run: as §1
[4] = system: Mus musculus; assay: In vivo inhibition of Jak2 in mouse transfected with mouse BA/F3 cells expressing TEL-Jak2 assessed as inhibition of STAT5 phosphorylation at 10 mg/kg, po after 12 hrs by Western blotting analysis; type: functional; details: BaF3, 12 h
How it was run: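 Mice bearing BaF3 TEL-JAK2 cells given a single oral dose of 3, 5 or 10 mg/kg and sacrificed at various times after dosing. Spleen lysates probed for phospho-STAT5 and total STAT5 by Western blot, and pSTAT5 inhibition assessed.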

[5] = Cytotoxicity against human UKE1 cells expressing Jak2 V617F mutant after 72 hrs by MTS assay; type: functional; details: UKE1, 72 h
[6] = Cytotoxicity against mouse BA/F3 cells expressing TEL-Tyk2 after 72 hrs by MTS assay; type: functional; details: BaF3, 72 h
How it was run: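 BaF3 cells transfected with the kinase domain of Jak1, Jak3 or Tyk2 (TEL fusions). Growth inhibition measured as the counter-screen for cellular selectivity.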

[7] = molecular target: Casein kinase II subunit alpha (Homo sapiens, UniProt P68400); assay: Inhibition of human recombinant 6 X His-tagged full length CK2alpha expressed in insect sf21 cells using CK2tide as substrate after 20 mins by fluorescence assay
[8] = molecular target: Protein kinase C zeta type (Homo sapiens, UniProt Q05513); assay: Inhibition of human PKCzeta
How it was run: (§2)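 Panel of 82 kinases. Radiometric filter-binding assay with ATP at or near Km. Compound tested at 0.01, 0.10 and 1.0 μM. Values expressed as minimum possible fold selectivity against Jak2.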

[9] = molecular target: LIM domain kinase 1 (Homo sapiens, UniProt P53667); assay: Inhibition of human LIMK1; how it was run: as §2
[10] = molecular target: Fibroblast growth factor receptor 1 (Homo sapiens, UniProt P11362); assay: Inhibition of human FGFR1; how it was run: as §2
[11] = molecular target: Proto-oncogene tyrosine-protein kinase receptor Ret (Homo sapiens, UniProt P07949); assay: Inhibition of human Ret; how it was run: as §2
[12] = molecular target: Vascular endothelial growth factor receptor 3 (Homo sapiens, UniProt P35916); assay: Inhibition of human Flt4; how it was run: as §2
[13] = molecular target: Tyrosine-protein kinase ABL1 (Homo sapiens, UniProt P00519); assay: Inhibition of human Abl; how it was run: as §2
[14] = molecular target: Vascular endothelial growth factor receptor 2 (Homo sapiens, UniProt P35968); assay: Inhibition of human KDR; how it was run: as §2
[15] = molecular target: Casein kinase II subunit alpha' (Homo sapiens, UniProt P19784); assay: Inhibition of human CK2alpha2; how it was run: as §2
[16] = Half life in beagle dog at 10 mg/kg, po; type: ADME, organism-based, Canis lupus familiaris; parameters: dose 10 mg/kg, route oral; details: in vivo
How it was run: (§3)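 Male beagle dogs. Oral dose 10 mg/kg in 0.1% HPMC, pH 2. IV dose 2.5 mg/kg in 20% TEG/D5W. […] Clearance, Vdss, half-life and oral bioavailability (F%) derived from the plasma profiles.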

[17] = Volume of distribution at steady state in beagle dog at 2.5 mg/kg, iv; type: ADME, organism-based, Canis lupus familiaris; parameters: dose 2.5 mg/kg, route intravenous; details: in vivo, read-out: Vdss; how it was run: as §3
[18] = system: Canis familiaris; assay: AUC (0 to 12 hrs) in beagle dog at 10 mg/kg, po; type: ADME, organism-based, Canis lupus familiaris, Plasma; parameters: time < 12 hr, dose 10 mg/kg, route oral; details: in vivo; how it was run: as §3
[19] = Half life in Wistar rat at 10 mg/kg, po and 3 mg/kg, iv; type: ADME, organism-based; details: in vivo
How it was run: (§4)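 Rat pharmacokinetics. Oral dose 10 mg/kg in 0.1% HPMC. IV dose 3 mg/kg in 40% DMA/40% PEG/20% saline. Clearance, half-life, Vdss and oral bioavailability derived from the plasma profiles.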

[20] = Clearance in Wistar rat at 10 mg/kg, po and 3 mg/kg, iv; type: ADME, organism-based; details: in vivo; how it was run: as §4
[21] = Oral bioavailability in Wistar rat at 10 mg/kg; type: ADME, organism-based; details: in vivo; how it was run: as §4
[22] = molecular target: T1, Tyrosine-protein kinase JAK3 (Homo sapiens, UniProt P52333); assay: Inhibition of Jak3 (unknown origin)
T1 sequence (P52333 whole entry): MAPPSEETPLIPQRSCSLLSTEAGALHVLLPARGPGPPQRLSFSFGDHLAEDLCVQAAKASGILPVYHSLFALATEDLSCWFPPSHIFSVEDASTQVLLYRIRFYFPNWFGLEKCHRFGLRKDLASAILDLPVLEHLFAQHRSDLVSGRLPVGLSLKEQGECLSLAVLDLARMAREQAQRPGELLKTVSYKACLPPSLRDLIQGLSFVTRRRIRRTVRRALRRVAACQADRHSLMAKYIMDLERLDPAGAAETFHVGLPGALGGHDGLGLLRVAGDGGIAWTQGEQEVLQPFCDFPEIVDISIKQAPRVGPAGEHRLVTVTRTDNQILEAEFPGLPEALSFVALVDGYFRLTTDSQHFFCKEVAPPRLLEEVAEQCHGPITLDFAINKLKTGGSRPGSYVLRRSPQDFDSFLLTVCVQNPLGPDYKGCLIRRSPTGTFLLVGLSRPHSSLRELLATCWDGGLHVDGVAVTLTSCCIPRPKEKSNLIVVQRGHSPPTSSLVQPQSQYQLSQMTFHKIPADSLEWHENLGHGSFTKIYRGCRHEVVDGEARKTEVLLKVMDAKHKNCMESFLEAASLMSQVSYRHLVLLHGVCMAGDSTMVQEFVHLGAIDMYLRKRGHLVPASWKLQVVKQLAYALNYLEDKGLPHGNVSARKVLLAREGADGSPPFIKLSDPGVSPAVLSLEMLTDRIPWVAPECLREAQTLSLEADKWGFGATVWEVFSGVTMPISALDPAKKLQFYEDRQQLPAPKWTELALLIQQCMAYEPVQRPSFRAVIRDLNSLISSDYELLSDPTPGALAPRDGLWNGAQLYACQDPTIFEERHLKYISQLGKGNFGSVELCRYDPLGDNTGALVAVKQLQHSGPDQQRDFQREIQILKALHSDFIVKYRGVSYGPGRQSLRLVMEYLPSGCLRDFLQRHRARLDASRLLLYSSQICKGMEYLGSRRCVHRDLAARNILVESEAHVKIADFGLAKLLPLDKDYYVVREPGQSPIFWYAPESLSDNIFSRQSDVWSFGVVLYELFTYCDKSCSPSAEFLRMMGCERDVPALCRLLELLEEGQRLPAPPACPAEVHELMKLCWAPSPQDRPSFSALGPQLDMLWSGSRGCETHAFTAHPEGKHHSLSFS

[23] = Antitumor activity against human UKE1 cells xenografted in SCID mouse assessed as tumor growth inhibition at 10 mg/kg, po bid administered for 14 days measured on day 28; type: functional; details: read-out: TGI; how it was run: as §1

Sequence of Vascular endothelial growth factor receptor 2 (P35968 whole entry): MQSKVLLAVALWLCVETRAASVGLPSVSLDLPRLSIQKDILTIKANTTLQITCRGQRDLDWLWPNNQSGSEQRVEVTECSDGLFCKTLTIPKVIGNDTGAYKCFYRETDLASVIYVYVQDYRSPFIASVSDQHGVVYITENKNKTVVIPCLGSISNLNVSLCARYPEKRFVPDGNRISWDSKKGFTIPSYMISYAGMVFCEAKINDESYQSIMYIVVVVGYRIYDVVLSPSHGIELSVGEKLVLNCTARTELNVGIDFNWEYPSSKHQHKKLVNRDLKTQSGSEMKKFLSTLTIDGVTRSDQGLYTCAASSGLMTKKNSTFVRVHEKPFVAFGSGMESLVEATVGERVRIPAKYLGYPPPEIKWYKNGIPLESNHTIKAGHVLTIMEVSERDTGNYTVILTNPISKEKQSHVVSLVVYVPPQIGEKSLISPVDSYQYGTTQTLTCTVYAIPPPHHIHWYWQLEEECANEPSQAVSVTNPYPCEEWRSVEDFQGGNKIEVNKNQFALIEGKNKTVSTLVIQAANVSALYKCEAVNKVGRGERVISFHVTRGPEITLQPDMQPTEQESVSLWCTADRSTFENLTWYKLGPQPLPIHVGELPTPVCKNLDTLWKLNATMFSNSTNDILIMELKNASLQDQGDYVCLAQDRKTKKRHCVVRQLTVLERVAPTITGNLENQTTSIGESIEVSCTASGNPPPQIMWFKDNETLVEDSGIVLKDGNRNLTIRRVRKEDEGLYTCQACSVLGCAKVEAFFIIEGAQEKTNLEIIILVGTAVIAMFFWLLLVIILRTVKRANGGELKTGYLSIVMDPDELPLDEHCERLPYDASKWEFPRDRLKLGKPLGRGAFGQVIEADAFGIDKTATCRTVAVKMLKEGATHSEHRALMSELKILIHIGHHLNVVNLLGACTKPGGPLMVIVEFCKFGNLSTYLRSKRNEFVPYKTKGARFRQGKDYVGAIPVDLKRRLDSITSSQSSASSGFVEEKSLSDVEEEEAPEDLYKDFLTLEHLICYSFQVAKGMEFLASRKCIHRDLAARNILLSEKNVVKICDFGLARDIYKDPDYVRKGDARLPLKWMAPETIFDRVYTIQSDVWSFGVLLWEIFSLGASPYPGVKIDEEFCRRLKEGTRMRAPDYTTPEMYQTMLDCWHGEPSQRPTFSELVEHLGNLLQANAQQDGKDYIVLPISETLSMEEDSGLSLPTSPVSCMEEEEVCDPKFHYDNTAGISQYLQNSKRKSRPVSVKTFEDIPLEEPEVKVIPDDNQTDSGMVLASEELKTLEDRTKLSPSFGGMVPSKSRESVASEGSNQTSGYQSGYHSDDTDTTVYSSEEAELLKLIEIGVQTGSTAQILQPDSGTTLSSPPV
Sequence of Vascular endothelial growth factor receptor 3 (P35916 whole entry): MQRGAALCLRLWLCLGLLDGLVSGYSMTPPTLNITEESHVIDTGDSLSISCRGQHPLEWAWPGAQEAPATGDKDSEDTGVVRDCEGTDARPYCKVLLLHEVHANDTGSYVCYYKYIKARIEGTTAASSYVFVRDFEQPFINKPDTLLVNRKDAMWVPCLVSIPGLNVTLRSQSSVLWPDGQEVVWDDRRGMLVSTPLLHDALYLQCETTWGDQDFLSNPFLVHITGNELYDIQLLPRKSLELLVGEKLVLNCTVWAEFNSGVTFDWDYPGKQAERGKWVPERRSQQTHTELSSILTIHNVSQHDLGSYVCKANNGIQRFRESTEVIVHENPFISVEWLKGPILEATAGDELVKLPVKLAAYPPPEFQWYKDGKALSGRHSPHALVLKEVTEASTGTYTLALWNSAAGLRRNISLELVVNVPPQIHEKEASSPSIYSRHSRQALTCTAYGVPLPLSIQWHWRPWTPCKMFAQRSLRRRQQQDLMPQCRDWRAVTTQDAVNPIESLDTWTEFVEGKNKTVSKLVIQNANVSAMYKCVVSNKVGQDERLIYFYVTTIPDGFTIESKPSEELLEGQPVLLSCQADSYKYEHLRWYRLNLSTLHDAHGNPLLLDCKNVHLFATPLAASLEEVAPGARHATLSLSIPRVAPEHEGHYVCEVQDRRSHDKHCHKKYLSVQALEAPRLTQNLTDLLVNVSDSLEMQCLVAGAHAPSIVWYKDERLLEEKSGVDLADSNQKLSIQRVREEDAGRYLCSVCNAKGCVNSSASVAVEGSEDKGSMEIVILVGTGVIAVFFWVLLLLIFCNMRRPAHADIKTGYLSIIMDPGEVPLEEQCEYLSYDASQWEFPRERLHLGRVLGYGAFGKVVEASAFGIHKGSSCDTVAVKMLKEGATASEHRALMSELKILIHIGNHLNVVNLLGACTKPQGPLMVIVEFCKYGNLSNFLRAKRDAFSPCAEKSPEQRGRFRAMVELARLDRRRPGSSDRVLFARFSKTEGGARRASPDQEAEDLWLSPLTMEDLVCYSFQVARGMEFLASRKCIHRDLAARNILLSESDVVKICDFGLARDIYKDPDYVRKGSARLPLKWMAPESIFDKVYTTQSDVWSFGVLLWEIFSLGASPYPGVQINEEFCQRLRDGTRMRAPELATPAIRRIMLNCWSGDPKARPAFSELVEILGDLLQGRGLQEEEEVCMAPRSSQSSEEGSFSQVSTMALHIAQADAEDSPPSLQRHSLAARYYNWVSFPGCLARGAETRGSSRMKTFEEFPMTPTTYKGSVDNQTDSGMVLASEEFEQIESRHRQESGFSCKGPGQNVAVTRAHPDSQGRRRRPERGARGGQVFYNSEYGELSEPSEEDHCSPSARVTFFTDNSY
Sequence of Protein kinase C zeta type (Q05513 whole entry): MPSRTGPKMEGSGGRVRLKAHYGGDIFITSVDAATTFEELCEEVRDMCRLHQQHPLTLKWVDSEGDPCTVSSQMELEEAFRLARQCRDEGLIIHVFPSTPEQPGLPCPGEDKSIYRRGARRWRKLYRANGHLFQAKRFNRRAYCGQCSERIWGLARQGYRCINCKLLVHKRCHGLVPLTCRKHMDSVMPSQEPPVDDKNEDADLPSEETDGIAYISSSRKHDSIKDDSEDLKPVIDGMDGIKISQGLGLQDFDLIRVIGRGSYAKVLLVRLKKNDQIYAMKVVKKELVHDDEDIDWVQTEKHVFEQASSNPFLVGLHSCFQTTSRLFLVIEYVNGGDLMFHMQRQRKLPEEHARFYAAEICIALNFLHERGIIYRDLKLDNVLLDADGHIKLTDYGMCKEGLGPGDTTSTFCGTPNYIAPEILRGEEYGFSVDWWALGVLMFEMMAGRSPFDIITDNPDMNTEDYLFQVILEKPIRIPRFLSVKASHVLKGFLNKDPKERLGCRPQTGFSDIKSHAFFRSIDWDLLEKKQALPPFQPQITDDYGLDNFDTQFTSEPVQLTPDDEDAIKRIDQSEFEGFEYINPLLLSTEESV
Sequence of Casein kinase II subunit alpha' (P19784 whole entry): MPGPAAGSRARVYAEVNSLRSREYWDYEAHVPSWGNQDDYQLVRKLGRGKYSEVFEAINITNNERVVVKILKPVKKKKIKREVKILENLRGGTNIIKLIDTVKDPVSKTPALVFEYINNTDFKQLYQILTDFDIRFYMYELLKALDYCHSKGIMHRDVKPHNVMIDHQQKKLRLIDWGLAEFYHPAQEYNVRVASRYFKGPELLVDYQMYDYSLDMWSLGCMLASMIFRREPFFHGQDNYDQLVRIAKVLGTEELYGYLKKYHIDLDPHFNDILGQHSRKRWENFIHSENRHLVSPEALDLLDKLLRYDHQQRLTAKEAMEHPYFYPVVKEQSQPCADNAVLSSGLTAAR
Sequence of Casein kinase II subunit alpha (P68400 whole entry): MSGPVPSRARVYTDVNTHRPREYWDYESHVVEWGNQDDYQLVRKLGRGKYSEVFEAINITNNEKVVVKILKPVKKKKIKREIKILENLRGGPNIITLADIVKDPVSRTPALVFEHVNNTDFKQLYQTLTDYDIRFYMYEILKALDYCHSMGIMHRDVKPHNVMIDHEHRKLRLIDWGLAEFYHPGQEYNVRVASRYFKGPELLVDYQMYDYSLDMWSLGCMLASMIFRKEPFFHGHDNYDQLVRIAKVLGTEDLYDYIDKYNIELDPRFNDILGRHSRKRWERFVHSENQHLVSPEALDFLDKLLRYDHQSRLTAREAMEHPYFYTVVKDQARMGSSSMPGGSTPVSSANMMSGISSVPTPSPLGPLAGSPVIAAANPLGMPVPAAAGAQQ
Sequence of LIM domain kinase 1 (P53667 whole entry, the tested form may be a part): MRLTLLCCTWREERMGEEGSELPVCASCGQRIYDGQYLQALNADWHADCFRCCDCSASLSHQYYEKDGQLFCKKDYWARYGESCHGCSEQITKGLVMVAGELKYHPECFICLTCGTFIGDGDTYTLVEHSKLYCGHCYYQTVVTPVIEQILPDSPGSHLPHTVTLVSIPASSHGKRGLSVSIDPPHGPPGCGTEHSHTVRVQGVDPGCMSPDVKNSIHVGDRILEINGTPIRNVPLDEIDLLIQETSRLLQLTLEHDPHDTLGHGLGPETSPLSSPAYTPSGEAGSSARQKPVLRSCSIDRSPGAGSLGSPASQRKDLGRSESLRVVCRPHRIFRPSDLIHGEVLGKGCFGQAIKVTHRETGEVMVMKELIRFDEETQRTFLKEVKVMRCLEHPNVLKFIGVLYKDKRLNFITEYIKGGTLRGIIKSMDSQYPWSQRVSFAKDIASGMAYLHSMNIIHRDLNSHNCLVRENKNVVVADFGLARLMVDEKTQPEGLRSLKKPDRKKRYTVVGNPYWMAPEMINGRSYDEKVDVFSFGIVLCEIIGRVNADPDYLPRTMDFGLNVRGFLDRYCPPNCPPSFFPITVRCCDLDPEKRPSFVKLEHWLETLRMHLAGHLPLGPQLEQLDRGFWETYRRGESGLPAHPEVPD

In the case of `C[C@H](Nc1nc(Nc2cn(C)cn2)c2cc[nH]c2n1)c1ncc(F)cn1`, the Activity [1] is reported as 3.1%, the Activity [2] is reported as 7.2% and the TGI [3] is reported as “Dose-dependent effect”. The inhibition in vivo at 10 mg/kg [4] was 50%, the GI50 [5] was 55 nM and the GI50 [6] was 760 nM. For the same compound, the IC50 [7] was > 30000 nM, the IC50 [8] was 200 nM and the IC50 [9] was 63 nM. The IC50 [10] was 50 nM, the IC50 [11] was 46 nM and the IC50 [12] was 40 nM. The IC50 [13] was 25 nM, the IC50 [14] was 22 nM and the IC50 [15] was 2.7 nM. The half-life [16] was 7.6 h, the Vd [17] was 1.9 L/kg and the AUC [18] was 45 µM·h. For the same compound, the half-life [19] was 1.6 h, the clearance [20] was 36 mL/min/kg and the bioavailability [21] was 64%. It also gave an IC50 [22] of 220 nM and an inhibition in vivo at 10 mg/kg [23] of 77%.
